Data as given in ChEMBL document CHEMBL1140840, “New insight for fluoroquinophenoxazine derivatives as possibly new potent topoisomerase I inhibitor” (Bioorg Med Chem Lett, 2008).
pIC50: −log10 of the molar value.

Experiments:
Bos taurus [1] = species: Bos taurus; test: Inhibition of calf thymus topoisomerase 1 assessed as relaxation of supercoiled DNA pBR322 at 2 uM relative to camptothecin
[2] = biological target: DNA topoisomerase 2-alpha (Homo sapiens) (UniProt P11388); test: Inhibition of human topoisomerase 2alpha assessed as relaxation of supercoiled DNA pBR322 at 2 uM relative to etoposide
Procedure, shortened: (§1)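 Human topo IIα (2 units) with 200 ng supercoiled pBR322 in 10 mM Tris-HCl pH 7.9, 50 mM NaCl, 5 mM MgCl2, 1 mM EDTA, 1 mM ATP, 15 µg/mL BSA, 30 min at 30 °C. Compounds at 2 or 10 µM, from 20 mM DMSO stocks. Stopped with EDTA. Products on 1% agarose, stained with ethidium bromide. Supercoiled DNA quantified under UV.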

DU-145 = test: Cytotoxicity against human DU145 cells; type: functional, cell-based
Procedure, shortened: (§2)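 Cells seeded at 2–4 × 10⁴ per well, grown overnight in medium with 10% FBS at 37 °C under 5% CO₂. On day 2 the medium was replaced with medium holding graded compound concentrations. Absorbance was read at 450 nm. IC50 came from a four-parameter logistic fit. Mean ± SD of three experiments, each in triplicate.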

HCT-116 = test: Cytotoxicity against human HCT116 cells; type: functional, cell-based
Procedure, shortened: as §2

MDA-MB-231 = test: Cytotoxicity against human MDA-MB-231 cells; type: functional, cell-based
Procedure, shortened: as §2

Bos taurus [3] = species: Bos taurus; test: Inhibition of calf thymus topoisomerase 1 assessed as relaxation of supercoiled DNA pBR322 at 20 uM relative to camptothecin
HeLa = test: Cytotoxicity against human HeLa cells; type: functional, cell-based
Procedure, shortened: as §2

[4] = biological target: DNA topoisomerase 2-alpha (Homo sapiens) (UniProt P11388); test: Inhibition of human topoisomerase 2alpha assessed as relaxation of supercoiled DNA pBR322 at 10 uM relative to etoposide
Procedure, shortened: as §1

HL-60 = test: Cytotoxicity against human HL60 cells; type: functional, cell-based
Procedure, shortened: as §2

Chain of DNA topoisomerase 2-alpha (Homo sapiens) (P11388 whole entry): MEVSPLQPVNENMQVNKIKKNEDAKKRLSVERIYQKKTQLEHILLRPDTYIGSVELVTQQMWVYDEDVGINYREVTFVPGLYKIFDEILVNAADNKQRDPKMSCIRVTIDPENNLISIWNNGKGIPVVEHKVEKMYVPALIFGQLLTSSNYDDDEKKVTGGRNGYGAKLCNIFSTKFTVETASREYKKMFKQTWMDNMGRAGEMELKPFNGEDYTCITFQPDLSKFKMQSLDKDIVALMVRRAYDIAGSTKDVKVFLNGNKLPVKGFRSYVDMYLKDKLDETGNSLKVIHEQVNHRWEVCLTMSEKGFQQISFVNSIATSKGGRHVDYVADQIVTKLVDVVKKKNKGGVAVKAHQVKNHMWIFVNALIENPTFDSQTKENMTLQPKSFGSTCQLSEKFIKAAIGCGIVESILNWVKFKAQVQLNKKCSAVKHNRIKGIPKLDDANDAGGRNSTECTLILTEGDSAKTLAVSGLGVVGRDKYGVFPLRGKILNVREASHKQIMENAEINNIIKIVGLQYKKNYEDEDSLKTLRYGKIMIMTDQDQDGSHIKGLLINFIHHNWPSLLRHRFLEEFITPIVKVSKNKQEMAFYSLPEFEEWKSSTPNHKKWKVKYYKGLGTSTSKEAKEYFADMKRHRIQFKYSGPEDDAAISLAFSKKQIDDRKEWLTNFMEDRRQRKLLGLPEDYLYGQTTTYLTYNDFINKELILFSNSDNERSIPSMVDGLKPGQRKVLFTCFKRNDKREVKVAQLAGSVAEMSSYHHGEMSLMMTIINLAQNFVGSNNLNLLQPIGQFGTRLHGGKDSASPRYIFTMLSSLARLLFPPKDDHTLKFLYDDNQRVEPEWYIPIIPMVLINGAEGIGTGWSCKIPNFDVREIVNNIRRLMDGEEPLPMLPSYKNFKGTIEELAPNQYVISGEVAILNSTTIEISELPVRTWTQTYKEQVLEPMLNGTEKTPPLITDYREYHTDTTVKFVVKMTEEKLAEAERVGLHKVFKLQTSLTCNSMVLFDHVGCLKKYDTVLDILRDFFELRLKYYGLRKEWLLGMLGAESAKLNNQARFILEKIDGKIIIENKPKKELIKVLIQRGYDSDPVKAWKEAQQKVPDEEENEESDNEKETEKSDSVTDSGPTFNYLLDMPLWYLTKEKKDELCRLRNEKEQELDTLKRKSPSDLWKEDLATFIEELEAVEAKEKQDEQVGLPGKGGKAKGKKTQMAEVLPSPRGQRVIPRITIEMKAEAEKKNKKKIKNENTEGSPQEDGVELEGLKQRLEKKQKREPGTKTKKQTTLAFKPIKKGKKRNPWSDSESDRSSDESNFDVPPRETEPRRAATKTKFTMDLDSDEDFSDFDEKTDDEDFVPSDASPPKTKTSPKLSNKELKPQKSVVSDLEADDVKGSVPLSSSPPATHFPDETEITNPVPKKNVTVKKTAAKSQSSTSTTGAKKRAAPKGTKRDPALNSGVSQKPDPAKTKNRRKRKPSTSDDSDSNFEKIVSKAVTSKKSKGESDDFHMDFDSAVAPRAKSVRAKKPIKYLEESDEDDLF

Compound | inhibition (Bos taurus [1]) | inhibition [2] | pIC50 (DU-145) | pIC50 (HCT-116) | pIC50 (MDA-MB-231) | inhibition (Bos taurus [3]) | pIC50 (HeLa) | inhibition [4] | pIC50 (HL-60)
N[C@H]1CCN(c2c(F)cc3c(=O)c(C(=O)O)cn4c3c2Oc2nc(O)ncc2-4)C1 | 32.4% | 0% | < 4.30 | < 4.30 | < 4.30 | 0% | < 4.30 | 28.8% | < 4.30
N[C@H]1CCN(c2c(F)cc3c(=O)c(C(=O)O)cn4c3c2Oc2ccc([N+](=O)[O-])cc2-4)C1 | 65.7% | 26% | 4.86 | 5.13 | 4.70 | 95.3% | 4.75 | 91.6% | 5.00
N[C@H]1CCN(c2c(F)cc3c(=O)c(C(=O)O)cn4c3c2Oc2ccc(Cl)cc2-4)C1 | 87.9% | 89% | 4.75 | 5.59 | 4.71 | 86.1% | 5.70 | 88.6% | 5.79
CC[C@@]1(O)C(=O)OCc2c1cc1n(c2=O)Cc2cc3ccccc3nc2-1 [CAMPTOTHECIN] | 63.3% | – | 5.49 | 6.00 | 5.38 | 84.1% | 5.97 | – | 7.89
N[C@H]1CCN(c2c(F)cc3c(=O)c(C(=O)O)cn4c3c2Oc2cc(S(=O)(=O)O)c3ccccc3c2-4)C1 | 39.1% | 1.9% | < 4.30 | < 4.30 | < 4.30 | 25% | < 4.30 | 24.7% | < 4.30
N[C@H]1CCN(c2c(F)cc3c(=O)c(C(=O)O)cn4c3c2Sc2ccccc2-4)C1 | 45.1% | 57% | 4.71 | 5.62 | 4.72 | 97.2% | 5.29 | 91.7% | 4.94
COc1cccc2c1C(=O)c1c(O)c3c(c(O)c1C2=O)C[C@@](O)(C(=O)CO)C[C@@H]3O[C@H]1C[C@H](N)[C@H](O)[C@H](C)O1 [DOXORUBICIN] | – | – | 5.80 | 5.96 | 5.86 | – | 5.51 | – | 6.14
N[C@H]1CCN(c2c(F)cc3c(=O)c(C(=O)O)cn4c3c2Oc2ccccc2-4)C1 | 88.9% | 89.1% | 5.74 | 6.06 | 5.36 | 90.2% | 5.63 | 89.4% | 5.62
O=C(O)c1cn2c3c(c(F)c(F)cc3c1=O)Oc1ccccc1-2 | 53.5% | 0.5% | < 4.30 | 5.20 | < 4.30 | 96.6% | < 4.30 | 82.4% | < 4.30
COc1cc([C@@H]2c3cc4c(cc3[C@@H](O[C@@H]3O[C@@H]5CO[C@@H](C)O[C@H]5[C@H](O)[C@H]3O)[C@H]3COC(=O)[C@H]23)OCO4)cc(OC)c1O [ETOPOSIDE] | – | 0.7% | 4.53 | 4.82 | 4.79 | – | 4.74 | 40.9% | 5.84
